How the values were obtained:
Mus musculus [1] = assay: Effect on bleeding time in ICR mouse tail at 1.3 mmol/kg, ip after 15 mins; format: functional
Method in brief: (§1)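 Mice given 1.30 mmol/kg body weight. Tail bleeding time measured before dosing and at 5, 15, 30 and 60 min after dosing. Saline as vehicle control.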

Aorta [2] = assay: Vasorelaxant activity in rat aortic strips assessed as inhibition of noradrenaline-induced vasoconstriction at 100 umol/l; format: functional; design: scale not given: the % may be the effect or the level left
Mus musculus [3] = assay: Analgesic activity in ICR mouse assessed as pain threshold variation at 0.13 mmol/kg, ip after 120 mins by tail flick test; format: functional
Method in brief: (§2)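 Male ICR mice (25 2 g), 12/12 light/dark cycle, 21 2 °C, acclimated one day. Single ip injection in 0.2 ml saline with 0.01 ml DMSO and 0.02 ml Tween 80. Tail-flick pain threshold measured before dosing (BPT) and at 30 min intervals for 150 min. PTV = (post-dose threshold − BPT)/BPT, averaged per animal. Saline controls; ANOVA, p < 0.05.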

Mus musculus [4] = assay: Effect on bleeding time in ICR mouse tail at 1.3 mmol/kg, ip after 60 mins; format: functional; method in brief: as §1
Mus musculus [5] = assay: Analgesic activity in ICR mouse assessed as pain threshold variation at 0.13 mmol/kg, ip after 60 mins by tail flick test; format: functional; method in brief: as §2
Aorta [6] = assay: Vasorelaxant activity in rat aortic strips assessed as inhibition of noradrenaline-induced vasoconstriction at 20 umol/l; format: functional; design: scale not given: the % may be the effect or the level left
Mus musculus [7] = assay: Effect on bleeding time in ICR mouse tail at 1.3 mmol/kg, ip after 30 mins; format: functional; method in brief: as §1
Mus musculus [8] = assay: Analgesic activity in ICR mouse assessed as pain threshold variation at 0.13 mmol/kg, ip after 30 mins by tail flick test; format: functional; method in brief: as §2
Aorta [9] = assay: Vasorelaxant activity in rat aortic strips assessed as inhibition of noradrenaline-induced vasoconstriction at 500 umol/l; format: functional; design: scale not given: the % may be the effect or the level left
Mus musculus [10] = assay: Analgesic activity in ICR mouse assessed as pain threshold variation at 0.13 mmol/kg, ip after 150 mins by tail flick test; format: functional; method in brief: as §2
Mus musculus [11] = assay: Effect on bleeding time in ICR mouse tail at 1.3 mmol/kg, ip after 5 mins; format: functional; method in brief: as §1
Mus musculus [12] = assay: Analgesic activity in ICR mouse assessed as pain threshold variation at 0.13 mmol/kg, ip after 90 mins by tail flick test; format: functional; method in brief: as §2
Mus musculus [13] = assay: Analgesic activity in ICR mouse assessed as pain threshold variation at 0.013 mmol/kg, ip after 30 mins by tail flick test; format: functional, organism-based; method in brief: as §2
Mus musculus [14] = assay: Analgesic activity in ICR mouse assessed as pain threshold variation at 0.013 mmol/kg, ip after 60 mins by tail flick test; format: functional, organism-based; method in brief: as §2
Mus musculus [15] = assay: Analgesic activity in ICR mouse assessed as pain threshold variation at 0.0013 mmol/kg, ip after 150 mins by tail flick test; format: functional, organism-based; method in brief: as §2
Mus musculus [16] = assay: Analgesic activity in ICR mouse assessed as pain threshold variation at 0.0013 mmol/kg, ip after 30 mins by tail flick test; format: functional, organism-based; method in brief: as §2
Mus musculus [17] = assay: Analgesic activity in ICR mouse assessed as pain threshold variation at 0.013 mmol/kg, ip after 120 mins by tail flick test; format: functional, organism-based; method in brief: as §2
Mus musculus [18] = assay: Analgesic activity in ICR mouse assessed as pain threshold variation at 0.0013 mmol/kg, ip after 120 mins by tail flick test; format: functional, organism-based; method in brief: as §2
Mus musculus [19] = assay: Analgesic activity in ICR mouse assessed as pain threshold variation at 0.013 mmol/kg, ip after 90 mins by tail flick test; format: functional, organism-based; method in brief: as §2
Mus musculus [20] = assay: Analgesic activity in ICR mouse assessed as pain threshold variation at 0.0013 mmol/kg, ip after 90 mins by tail flick test; format: functional, organism-based; method in brief: as §2
Mus musculus [21] = assay: Analgesic activity in ICR mouse assessed as pain threshold variation at 0.0013 mmol/kg, ip after 60 mins by tail flick test; format: functional, organism-based; method in brief: as §2
Mus musculus [22] = assay: Analgesic activity in ICR mouse assessed as pain threshold variation at 0.013 mmol/kg, ip after 150 mins by tail flick test; format: functional, organism-based; method in brief: as §2

| SMILES | TIME (Mus musculus [1]) [h] | Activity (Aorta [2]) [%] | Activity (Mus musculus [3]) | TIME (Mus musculus [4]) [h] | Activity (Mus musculus [5]) | Activity (Aorta [6]) [%] | TIME (Mus musculus [7]) [h] | Activity (Mus musculus [8]) | Activity (Aorta [9]) [%] | Activity (Mus musculus [10]) | TIME (Mus musculus [11]) [h] | Activity (Mus musculus [12]) | also measured |
| --- | --- | --- | --- | --- | --- | --- | --- | --- | --- | --- | --- | --- | --- |
| CC1(C)N=C(c2ccccc2[N+](=O)[O-])N([O])C1(C)C | 0.0327 | 20.4 | 23.4 | 0.0324 | 66.9 | 6.98 | 0.0326 | 38.4 | 35.6 | 19.7 | 0.0326 | 57.2 | – |
| COc1ccc(C2=NC(C)(C)C(C)(C)N2[O])c(OC)c1 | 0.0324 | 24 | 71.2 | 0.0328 | 59.7 | 7.33 | 0.0327 | 42 | 37.1 | 32.4 | 0.0331 | 62.5 | – |
| CN(C)c1ccc(C2=NC(C)(C)C(C)(C)N2[O])cc1 | 0.033 | 26 | 34.3 | 0.0327 | 35.5 | 8.02 | 0.0329 | 30.4 | 40 | 27.9 | 0.0331 | 36.2 | – |
| CC1(C)N=C(c2cccc(O)c2)N([O])C1(C)C | 0.0326 | 23 | 72.7 | 0.0326 | 50.3 | 7.06 | 0.0331 | 49.6 | 35.7 | 70.8 | 0.033 | 54 | Activity (Mus musculus [13]): 35.7; Activity (Mus musculus [14]): 37.8; Activity (Mus musculus [15]): 33.5; Activity (Mus musculus [16]): 24.2; Activity (Mus musculus [17]): 59.9; Activity (Mus musculus [18]): 35.2; Activity (Mus musculus [19]): 42.8; Activity (Mus musculus [20]): 30.7; Activity (Mus musculus [21]): 25.6; Activity (Mus musculus [22]): 52.1 |
| CC1(C)N=C(c2ccc(O)cc2)N([O])C1(C)C | 0.0325 | 7.66 | 55.5 | 0.0327 | 70.8 | 5.36 | 0.0326 | 55.7 | 8.71 | 29.9 | 0.0328 | 75.9 | – |
| COc1ccc(C2=NC(C)(C)C(C)(C)N2[O])cc1 | 0.0324 | 23.1 | 68.7 | 0.0331 | 103 | 6.88 | 0.0331 | 35.3 | 35.1 | 53 | 0.0327 | 99.3 | Activity (Mus musculus [13]): 25; Activity (Mus musculus [14]): 89.7; Activity (Mus musculus [15]): 22.6; Activity (Mus musculus [16]): 14.9; Activity (Mus musculus [17]): 50.2; Activity (Mus musculus [18]): 38.4; Activity (Mus musculus [19]): 82.5; Activity (Mus musculus [20]): 50.5; Activity (Mus musculus [21]): 55.2; Activity (Mus musculus [22]): 34.4 |
| COc1ccc(C2=NC(C)(C)C(C)(C)N2[O])cc1O | 0.0325 | 11 | 56.4 | 0.0326 | 48.2 | 5.36 | 0.0328 | 33.1 | 16.6 | 59.8 | 0.0326 | 48.4 | – |
| Cc1ccc(C2=NC(C)(C)C(C)(C)N2[O])cc1 | 0.0324 | 20 | 35.2 | 0.0328 | 53.6 | 7 | 0.0328 | 40.2 | 31.8 | 25.5 | 0.0327 | 43.7 | – |
| CC1(C)N=C(c2ccc3c(c2)OCO3)N([O])C1(C)C | 0.0324 | 24.5 | 58.3 | 0.0324 | 65 | 8.1 | 0.0328 | 52.8 | 37.4 | 25.4 | 0.0326 | 74 | – |
| CC1(C)N=C(c2ccccc2O)N([O])C1(C)C | 0.0329 | 13.4 | 70.2 | 0.0324 | 45.4 | 6.01 | 0.0325 | 48.6 | 20.3 | 62.2 | 0.0324 | 64.2 | – |

Reference: ChEMBL document CHEMBL1147875, “Novel 1-oxyl-2-substitutedphenyl-4,4,5,5-tetramethylimidazolines: synthesis, selectively analgesic action, and QSAR analysis” (2007)
